Tests used:
KOP [1] = molecular target: T1, KOP (Mus musculus, UniProt P33534); experiment: [35S]-GTPγS stimulated binding functional assay, KOP; assay type: biochemical; conditions: for agonism in the [35S]-GTPγS functional assay: KOP and MOP functional assay
In short: (§1)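 Membranes come from CHO cells expressing cloned mouse opioid receptors. Membrane protein (10 µg) is incubated with test compound (5µM), […] and 0.1nM [35S]-GTPγS in 50mM Tris, 3mM MgCl2, 0.2mM EDTA, pH 7.7, for 2 h at room temperature. Non-specific binding is defined with 20µM unlabelled GTPγS. Full-agonist references at 5µM are DAMGO (MOP) and salvinorin A (KOP).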

male Wistar mice = experiment: Warm-water tail-flick test; assay type: in vivo; conditions: for acute antinociceptive agonist effect, tail flick assay: up to 30 mg/kg dose; for percentage of maximum possible effect (% MPE), tail flick assay: compared with the KOP agonist Nalbuphine
KOP [2] = conditions: [35S]GTP-γ-S assay; cited from earlier work
[3] = clinical trials; cited from earlier work
[4] = cited from earlier work
MOP [5] = molecular target: T2, MOP (Mus musculus, UniProt P42866); experiment: Radioligand competitive binding assay, MOP; conditions: MOP over KOP
MOP [6] = molecular target: T2, MOP; experiment: [35S]-GTPγS stimulated binding functional assay, MOP; assay type: biochemical
In short: as §1

prolactin = experiment: Prolactin ELISA assay; assay type: in vivo, mice; conditions: rat prolactin ELISA test; relative to normal level
In short: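 After dosing, blood is drawn by retro-orbital sinus bleed from isoflurane-anaesthetised mice and spun at 1000 g, 4 °C, 10 min. Plasma is diluted 1:20 and prolactin is measured by […] prolactin sandwich ELISA per kit protocol. Values are in ng/mL. Groups are compared with control by one-way ANOVA and Dunnett post-hoc test (p < 0.05).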

KOP [7] = molecular target: T1, KOP; experiment: Radioligand competitive binding assay, KOP; conditions: KOP versus MOP binding

CC(C)[C@@H](CN1CCc2ccccc2C1)NC(=O)c1cccc(-c2cccc(C#N)c2)c1 [(S)-10i, (S)-3′-cyano-N-(1-(3,4-dihydroisoquinolin-2(1H)-yl)-3-methylbutan-2-yl)-[1,1′-biphenyl]-3-carboxamide]
agonism in the [35S]-GTPγS functional assay (KOP [1]): failed to produce any agonism | acute antinociceptive agonist effect, tail flick assay (male Wistar mice): failed to show any significant agonist effect

CC(C)[C@@H](CN1CC[C@@](C)(c2cccc(O)c2)[C@@H](C)C1)NC(=O)[C@H]1Cc2ccc(O)cc2CN1 [JDTic]
Ki (KOP [2]): 0.006 nM | µ/ĸ ratio (KOP [2]): 570 | δ/ĸ ratio (KOP [2]): > 16600 | adverse effects (NSVT) [3]: non-sustained ventricular tachycardia (NSVT) | blood–brain barrier penetration [4]: low blood–brain barrier penetration

Cc1cc(C)cc([C@@H]2CCCN2Cc2ccc(Oc3ccc(C(N)=O)cc3F)cc2)c1 [Aticaprant]
adverse effects (NSVT) [3]: devoid of the NSVT effect

Cc1c(CC(=O)N[C@@H](CN2CCc3ccccc3C2)C(C)C)cccc1[N+](=O)[O-] [(R)-10m, (R)-N-(1-(3,4-dihydroisoquinolin-2(1H)-yl)-3-methylbutan-2-yl)-2-(2-methyl-3-nitrophenyl)acetamide]
MOP selectivity (MOP [5]): 23 fold | EC50 (KOP [1]): 666 nM | EC50 (MOP [6]): 94.5 nM | IC50 (MOP [6]): 94.5 nM | latency in the tail-flick animal model (male Wistar mice; compared with positive control Nalbuphine): comparable latency to the positive control, Nalbuphine | percentage of maximum possible effect (% MPE), tail flick assay (male Wistar mice): comparable to that of the KOP agonist Nalbuphine | blood prolactin levels (prolactin): double

CC(C)[C@@H](CN1CCc2ccccc2C1)NC(=O)c1cccc(-c2cccc(O)c2)c1 [(S)-10h, (S)-N-(1-(3,4-dihydroisoquinolin-2(1H)-yl)-3-methylbutan-2-yl)-3′-hydroxy-[1,1′-biphenyl]-3-carboxamide]
functional character at KOP/MOP (KOP [1]; KOP and MOP): non-selective KOP/MOP antagonist | agonism in the [35S]-GTPγS functional assay (KOP [1]): failed to produce any agonism | acute antinociceptive agonist effect, tail flick assay (male Wistar mice): failed to show any significant agonist effect

CC(C)Cc1ccc([C@@H](C)C(=O)NC(CN2CCc3ccccc3C2)C(C)C)cc1 (stereo partly drawn) [(R)-10d]
KOP selectivity (KOP [7]): most selective | percentage of maximum possible effect (% MPE), tail flick assay (male Wistar mice): comparable to that of the KOP agonist Nalbuphine | blood prolactin levels (prolactin): double

CC(C)[C@H](CN1CCc2ccccc2C1)NC(=O)Cc1c[nH]c2ccccc12 [(R)-10c, (R)-N-(1-(3,4-dihydroisoquinolin-2(1H)-yl)-3-methylbutan-2-yl)-2-(1H-indol-3-yl)acetamide]
acute antinociceptive agonist effect, tail flick assay (male Wistar mice): failed to show any significant agonist effect

CC(C)[C@@H](CN1CCc2ccccc2C1)NC(=O)c1cccc(-c2cccnc2)c1 [(S)-10j, (S)-N-(1-(3,4-dihydroisoquinolin-2(1H)-yl)-3-methylbutan-2-yl)-3-(pyridin-3-yl)benzamide]
percentage of maximum possible effect (% MPE), tail flick assay (male Wistar mice): comparable to that of the KOP agonist Nalbuphine | blood prolactin levels (prolactin): double

— PMC12533025 (Scientific Reports, 2025)
